Where “and” joins values, the source holds several entries; their conditions need not be identical. Identical values can stand only once.
How the values were obtained:
Canis familiaris [1] = species: Canis familiaris; test: Percent change from control in the rate of rise of phase 0 of the action potential at 10 uM concentration on Canine Purkinje fibers.; design: species or system Canis lupus familiaris, Purkinje fiber; settings: dog, in vitro
Canis familiaris [2] = species: Canis familiaris; test: Maximum Percent change from control in the rate of rise of phase 0 of the action potential at 10 uM concentration on Canine Purkinje fibers.; format: functional, Canis lupus familiaris, Purkinje fiber; settings: dog, in vitro
Procedure, shortened: (§1)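 Isolated canine Purkinje fibers were superfused with physiological saline gassed with 95% O2/5% CO2 (pH 7.35–7.40) at 36 ± 0.5 °C. Paced at 1.0 Hz with 2-ms pulses at twice diastolic threshold. After up to 1 h stabilization, compounds were tested over 10^-8 to 10^-3 M, 30 min per concentration, one compound per fiber, with vehicle controls. Intracellular microelectrodes (3 M KCl) recorded Vmax and APD95; maximum percent change from control is reported with its concentration.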

Canis familiaris [3] = species: Canis familiaris; test: Maximum Percent change from control in the rate of rise of phase 0 of the action potential at 30 uM concentration on Canine Purkinje fibers.; design: species or system Canis lupus familiaris, Purkinje fiber; settings: dog, in vitro; procedure, shortened: as §1
Canis familiaris [4] = species: Canis familiaris; test: Maximum percent change in conduction time (CT) at 100 uM concentration tested on Canine ventricular muscle fibre; format: functional, Canis lupus familiaris, Muscle tissue
Procedure, shortened: (§2)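 Canine right ventricular papillary muscle strips were superfused at 36 ± 0.5 °C with saline gassed with 95% O2/5% CO2. Diastolic threshold was found with 2-ms stimuli at 4000 ms cycle length, then pacing at 4× threshold for 60 min equilibration. FRP was measured at 1000 ms cycle length by S1-S2 premature stimulus after every tenth S1. Conduction time came from a bipolar electrogram. Various compound concentrations were tested, one compound per strip, with vehicle controls. Percent change from control was taken at 10 µM, or the maximum change with its concentration; for N ≥ 3, mean with range.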

Canis familiaris [5] = species: Canis familiaris; test: Percent change from control in conduction time (CT) at uM concentration tested on Canine ventricular muscle fibre.; M is minimal(<10% change in CT); format: functional; settings: Canis lupus familiaris; Muscle tissue; procedure, shortened: as §2
Canis familiaris [6] = species: Canis familiaris; test: Maximum percent change in repolarization at 100 uM concentration on Canine Purkinje fibers.; format: functional, Canis lupus familiaris, Purkinje fiber; procedure, shortened: as §1
Canis familiaris [7] = species: Canis familiaris; test: Maximum percent change in repolarization at 10 uM concentration on Canine Purkinje fibers.; format: functional, Canis lupus familiaris, Purkinje fiber; procedure, shortened: as §1
Canis familiaris [8] = species: Canis familiaris; test: Percent change in repolarization at 10 Purkinje fibers.; value ranges from 5-16; format: functional, Canis lupus familiaris, Purkinje fiber
Procedure, shortened: (§3)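 Canine Purkinje fibers were held in oxygenated (95% O2–5% CO2) physiological saline, pH 7.35–7.40, at 36 ± 0.5 °C and paced at 1.0 Hz with 2-ms pulses at twice diastolic threshold. Intracellular microelectrodes (3 M KCl) recorded Vmax and APD95 simultaneously. After up to 1 h of stabilization, compounds were tested from 10^-8 to 10^-3 M with 30 min per concentration. One compound per fiber, with vehicle controls. For N ≥ 3, values are the mean with the range.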

Canis familiaris [9] = species: Canis familiaris; test: Maximum percent change in functional refractory period (FRP) at 1 uM on Canine ventricular muscle fibre.; design: species or system Canis lupus familiaris, Muscle tissue; procedure, shortened: as §2
Canis familiaris [10] = species: Canis familiaris; test: Percent change from control in the functional refractory period (FRP) at 10 uM conc. on Canine ventricular muscle fibre.; design: species or system Canis lupus familiaris, Muscle tissue; procedure, shortened: as §2
Cavia porcellus [11] = species: Cavia porcellus; test: Concentration of compound which gives a 20% decrease in contractile force was tested from individual experiments on papillary muscle of guinea pig, activity was expressed as EC-20.; format: functional; settings: Muscle tissue
Procedure, shortened: (§4)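 Contractile force measured in an isolated cardiac muscle preparation. Value is the concentration giving a 20% decrease in force of contraction. NR marks that this decrease was not reached. Values come from individual experiments; for N ≥ 3, the mean is given with the range.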

Canis familiaris [12] = species: Canis familiaris; test: (§5) Maximum Percent change from control in the rate of rise of phase 0 of the action potential at 100 uM concentration on Canine Purkinje fibers.; format: Canis lupus familiaris, Purkinje fiber; settings: dog, in vitro; procedure, shortened: as §1
Canis familiaris [13] = species: Canis familiaris; test: Maximum percent change in conduction time (CT) at 1 uM concentration tested on Canine ventricular muscle fibre; format: functional, Canis lupus familiaris, Muscle tissue; procedure, shortened: as §2
Canis familiaris [14] = species: Canis familiaris; test: Percent change from control in conduction time (CT) at 10 uM concentration tested on Canine ventricular muscle fibre.; format: functional, Canis lupus familiaris, Muscle tissue; procedure, shortened: as §2
Canis familiaris [15] = species: Canis familiaris; test: Maximum percent change in repolarization at 0.1 uM concentration on Canine Purkinje fibers.; format: functional, Canis lupus familiaris, Purkinje fiber; procedure, shortened: as §1
Canis familiaris [16] = species: Canis familiaris; test: Percent change in repolarization at 10 Purkinje fibers.; value ranges from 1-4; format: functional, Canis lupus familiaris, Purkinje fiber; procedure, shortened: as §3
Canis familiaris [17] = species: Canis familiaris; test: Maximum percent change in functional refractory period (FRP) at 100 uM on Canine ventricular muscle fibre.; design: species or system Canis lupus familiaris, Muscle tissue; procedure, shortened: as §2
Cavia porcellus [18] = species: Cavia porcellus; test: Concentration of compound which gives a 20% decrease in contractile force was tested on papillary muscle of guinea pig, activity was expressed as EC-20; N.R. is not reached.; format: functional; settings: Muscle tissue; procedure, shortened: as §4
Canis familiaris [19] = species: Canis familiaris; test: Maximum Percent change from control in the rate of rise of phase 0 of the action potential at 1 uM concentration on Canine Purkinje fibers.; design: species or system Canis lupus familiaris, Purkinje fiber; procedure, shortened: as §1
Canis familiaris [20] = species: Canis familiaris; test: Percent change from control in the rate of rise of phase 0 of the action potential at 10 uM concentration on Canine Purkinje fibers.; value ranges from -32-3; design: species or system Canis lupus familiaris, Purkinje fiber; settings: dog, in vitro
Canis familiaris [21] = species: Canis familiaris; test: Maximum percent change in conduction time (CT) at 10 uM concentration tested on Canine ventricular muscle fibre; format: functional, Canis lupus familiaris, Muscle tissue; procedure, shortened: as §2
Canis familiaris [22] = species: Canis familiaris; test: Percent change from control in conduction time (CT) at 10 uM concentration tested on Canine ventricular muscle fibre.; M is minimal(<10% change in CT); format: functional; settings: Canis lupus familiaris, Muscle tissue; procedure, shortened: as §2
Canis familiaris [23] = species: Canis familiaris; test: Maximum percent change in repolarization at 30 uM concentration on Canine Purkinje fibers.; format: functional, Canis lupus familiaris, Purkinje fiber; procedure, shortened: as §1
Canis familiaris [24] = species: Canis familiaris; test: Percent change in repolarization at 10 Purkinje fibers.; value ranges from 0-25; format: functional, Canis lupus familiaris, Purkinje fiber; procedure, shortened: as §3
Canis familiaris [25] = species: Canis familiaris; test: as §5; design: species or system Canis lupus familiaris, Purkinje fiber; procedure, shortened: as §1
Canis familiaris [26] = species: Canis familiaris; test: Percent change from control in the functional refractory period (FRP) at 10 uMconc. on Canine ventricular muscle fibre.; value ranges from -4-17; design: species or system Canis lupus familiaris, Muscle tissue
Canis familiaris [27] = species: Canis familiaris; test: Maximum percent change in functional refractory period (FRP) at 0.1 uM on Canine ventricular muscle fibre.; design: species or system Canis lupus familiaris, Muscle tissue; procedure, shortened: as §2
Cavia porcellus [28] = species: Cavia porcellus; test: Concentration of compound ( ) which gives a 20% decrease in contractile force was tested on papillary muscle of guinea pig, activity was expressed as EC-20.; format: functional; settings: Muscle tissue; procedure, shortened: as §4
Canis familiaris [29] = species: Canis familiaris; test: Percent change in repolarization at 10 Purkinje fibers.; value ranges from 9-18; format: functional, Canis lupus familiaris, Purkinje fiber; procedure, shortened: as §3
Canis familiaris [30] = species: Canis familiaris; test: Percent change from control in the rate of rise of phase 0 of the action potential at 10 uM concentration on Canine Purkinje fibers.; value ranges from -36.0-1.0; design: species or system Canis lupus familiaris, Purkinje fiber; settings: dog, in vitro
Canis familiaris [31] = species: Canis familiaris; test: Maximum percent change in repolarization at 1 uM concentration on Canine Purkinje fibers.; format: functional, Canis lupus familiaris, Purkinje fiber; procedure, shortened: as §1
Canis familiaris [32] = species: Canis familiaris; test: Percent change in repolarization at 10 Purkinje fibers; value ranges from 3-4.; format: functional, Canis lupus familiaris, Purkinje fiber; procedure, shortened: as §3
Canis familiaris [33] = species: Canis familiaris; test: Percent change in functional refractory period (FRP) at 10 uM on Canine ventricular muscle fibre.; design: species or system Canis lupus familiaris, Muscle tissue
Cavia porcellus [34] = species: Cavia porcellus; test: Concentration of compound which gives a 20% decrease in contractile force was tested from individual experiment on papillary muscle of guinea pig, activity was expressed as EC-20.; NR is not reached.; format: functional; settings: Muscle tissue; procedure, shortened: as §4
Canis familiaris [35] = species: Canis familiaris; test: Percent change from control in the rate of rise of phase 0 of the action potential at 10 uM concentration on Canine Purkinje fibers.; value ranges from -21- -37; format: organism-based, Canis lupus familiaris, Purkinje fiber; settings: dog, in vitro
[36] = Maximum Percent change from control in the rate of rise of phase 0 of the action potential at 100 Purkinje fibers.; format: tissue-based, Purkinje fiber; procedure, shortened: as §1
Canis familiaris [37] = species: Canis familiaris; test: Maximum percent change in conduction time (CT) at 10 uM concentration tested on Canine ventricular muscle fibre; value ranges from -12 - -5; format: functional, Canis lupus familiaris, Muscle tissue; procedure, shortened: as §2
Canis familiaris [38] = species: Canis familiaris; test: Percent change from control in conduction time (CT) at 10 uM concentration tested on Canine ventricular muscle fibre.; value ranges from -12 - -5; format: functional, Canis lupus familiaris, Muscle tissue; procedure, shortened: as §2
Canis familiaris [39] = species: Canis familiaris; test: Percent change in repolarization at 10 Purkinje fibers; value ranges from -11- -25.; format: functional, Canis lupus familiaris, Purkinje fiber; procedure, shortened: as §3
Canis familiaris [40] = species: Canis familiaris; test: Maximum percent change in functional refractory period(FRP) of compound (10 uM) was tested from individual experiment on Canine ventricular muscle fibre.; design: species or system Canis lupus familiaris, Muscle tissue; procedure, shortened: as §2
Canis familiaris [41] = species: Canis familiaris; test: Percent change from control in the functional refractory period (FRP) at 10 uM conc. on Canine ventricular muscle fibre.; value ranges from -1-20; design: species or system Canis lupus familiaris, Muscle tissue; procedure, shortened: as §2
Cavia porcellus [42] = species: Cavia porcellus; test: Concentration of compound which gives a 20% decrease in contractile force was tested on papillary muscle of guinea pig, activity was expressed as EC-20.; format: functional; settings: Muscle tissue; procedure, shortened: as §4

Row | SMILES | Vmax (Canis familiaris [1]) | Vmax (Canis familiaris [2]) | Vmax (Canis familiaris [3]) | CT (Canis familiaris [4]) | APD95 (Canis familiaris [6]) | APD95 (Canis familiaris [7]) | FRP (Canis familiaris [10]) | EC20 (Cavia porcellus [11]) | Vmax (Canis familiaris [12]) | CT (Canis familiaris [13]) | APD95 (Canis familiaris [15]) | FRP (Canis familiaris [17]) | CT (Canis familiaris [22]) | APD95 (Canis familiaris [23]) | further results
1 | CCN(CC)CCCNC(=O)c1cc2ccccc2[nH]1 | -7% | -13% | -13% | -11% | -14% | 16% | 5% | 26 µM | – | – | – | – | – | – | CT (Canis familiaris [5]): Minimal; APD95 (Canis familiaris [8]): 9.6%; FRP (Canis familiaris [9]): 5%
2 | CCN(CC)CCNC(=O)c1c(O)cc(C)nc1C | 0.3% | – | -12% | -16% | 4% | 4% | 21% | – | -7% | -5% | 5% | 26% | – | – | CT (Canis familiaris [14]): -5%; APD95 (Canis familiaris [16]): 3%; EC20 (Cavia porcellus [18]): Not reached; Vmax (Canis familiaris [19]): -5%
3 | CCN(CC)CCCNC(=O)c1[nH]c(C)c(C)c1C | – | – | – | 8% | -5% | 7% | – | – | – | 6% | – | 28% | Minimal | 26% | Vmax (Canis familiaris [20]): -14.3%; CT (Canis familiaris [21]): -9%; APD95 (Canis familiaris [24]): 8.3%; Vmax (uM) (Canis familiaris [25]): -15%; FRP (Canis familiaris [26]): 5.7%; FRP (Canis familiaris [27]): 4%; EC20 (Cavia porcellus [28]): 50 µM
4 | CCN(CC)CCNC(=O)c1cc2ccccc2[nH]1 | -2.3% | 5% | -6% | 15% | -24% | 16% and 18% | 15% | 16 µM | -35% | – | – | 24% | Minimal | – | APD95 (Canis familiaris [29]): 14.3%
5 | CCN(CC)CCCNC(=O)c1c(C)[nH]c(C)c1C | – | – | -14% | – | – | 4% | – | – | -37% | -3% | 5% | 16% | Minimal | – | Vmax (Canis familiaris [30]): -13%; APD95 (Canis familiaris [31]): 6%; APD95 (Canis familiaris [32]): 3.7%; FRP (Canis familiaris [33]): 4%; EC20 (Cavia porcellus [34]): Not reached
6 | CCN(CC)CCCNC(=O)c1cc2cccc(OCc3ccccc3)c2[nH]1 | – | -33% | -56% | – | 18% | -11% | – | – | – | – | – | 7% | – | -38% | Vmax (Canis familiaris [35]): -30.3%; Vmax [36]: -79%; CT (Canis familiaris [37]): -4%; CT (Canis familiaris [38]): -4%; APD95 (Canis familiaris [39]): -16.3%; FRP (Canis familiaris [40]): 20%; FRP (Canis familiaris [41]): 8%; EC20 (Cavia porcellus [42]): 8 µM

Reference: ChEMBL document CHEMBL1124429, “Heterocyclic analogues of benzamide antiarrhythmic agents” (J Med Chem, 1989)
